Measured values taken from ChEMBL document CHEMBL1153609, “Synthesis and cytotoxic activity of alpha-santonin derivatives” (Eur J Med Chem, 2009).

Tests used:
MDA-MB-435 = experiment: Cytotoxicity against human MDA-MB-435 cells after 72 hrs by MTT assay; format: functional, cell-based; conditions: MDA-MB-435, 72 h
Outline: (§1)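 Cells kept in RPMI-1640 with 10% FBS, 2 mM glutamine, penicillin/streptomycin, at 37 °C under 5% CO2. Seeded at 10^5 cells/well (adherent) or 0.5×10^5 cells/well (suspension). After 24 h, compounds in DMSO (0.09–25 μg/mL) added for 72 h; doxorubicin positive control. Medium then replaced with 0.5 mg/mL MTT for 3 h, formazan dissolved in DMSO, absorbance read at 595 nm as % of control; IC50 derived.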

A549 = experiment: Cytotoxicity against human A549 cells after 72 hrs by MTT assay; format: functional, cell-based; conditions: A549, 72 h; outline: as §1
UACC-257 = experiment: Cytotoxicity against human UACC257 cells after 72 hrs by MTT assay; format: functional, cell-based; conditions: UACC-257, 72 h; outline: as §1
PC-3 = experiment: Cytotoxicity against human PC3 cells after 72 hrs by MTT assay; format: functional, cell-based; conditions: PC-3, 72 h; outline: as §1
OVCAR-8 = experiment: Cytotoxicity against human OVCAR8 cells after 72 hrs by MTT assay; format: functional, cell-based; conditions: OVCAR-8, 72 h; outline: as §1
HCT-8 = experiment: Cytotoxicity against human HCT8 cells after 72 hrs by MTT assay; format: functional, cell-based; conditions: HCT-8, 72 h; outline: as §1
A704 = experiment: Cytotoxicity against human A704 cells after 72 hrs by MTT assay; format: functional, cell-based; conditions: A704, 72 h; outline: as §1
SF-295 = experiment: Cytotoxicity against human SF295 cells after 72 hrs by MTT assay; format: functional, cell-based; conditions: SF-295, 72 h; outline: as §1
HL-60 = experiment: Cytotoxicity against human HL60 cells after 72 hrs by MTT assay; format: functional, cell-based; conditions: HL-60, 72 h; outline: as §1
PBMC = experiment: Cytotoxicity against human PBMC cells after 72 hrs by alamar blue assay; format: cell-based
Outline: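 PBMC came from heparinized blood of healthy non-smoking donors and were isolated by Ficoll-Hypaque density gradient. Cultured in RPMI-1640 with 20% FBS, glutamine and antibiotics, with 2% phytohemagglutinin. Plated at 3×10^5 cells/well; after 24 h, compounds in DMSO (0.09–25 μg/mL) added for 72 h; doxorubicin positive control. Resazurin added 24 h before end; absorbance read at 570 and 595 nm as % of control.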

`CC1=C2[C@H]3OC(=O)[C@@H](C)[C@@H]3CC[C@@](C)(O)[C@@H]2CC1=O` was tested, and the IC50 (MDA-MB-435) was over 100 µM, the IC50 (A549) was over 100 µM and the IC50 (UACC-257) was over 100 µM. For the same compound, the IC50 (PC-3) was over 100 µM, the IC50 (OVCAR-8) was over 100 µM and the IC50 (HCT-8) was over 100 µM. The IC50 (A704) was over 100 µM, the IC50 (SF-295) was over 100 µM and the IC50 (HL-60) was over 100 µM.
With `CC1=C2[C@H]3OC(=O)[C@](C)([Se]c4ccccc4)[C@@H]3CC[C@@]2(C)C=CC1=O` the IC50 (MDA-MB-435) was over 100 µM, the IC50 (A549) was over 100 µM and the IC50 (UACC-257) was over 100 µM. For the same compound, the IC50 (PC-3) was over 100 µM, the IC50 (OVCAR-8) was over 100 µM and the IC50 (HCT-8) was over 100 µM. For the same compound, the IC50 (A704) was over 100 µM, the IC50 (SF-295) was over 100 µM and the IC50 (HL-60) was over 100 µM.
Compound `CC(=O)O[C@]1(C)CC[C@H]2[C@H](C)C(=O)O[C@@H]2C2=C(C)C(=O)C[C@H]21` has an IC50 (MDA-MB-435) of over 100 µM, an IC50 (A549) of over 100 µM and an IC50 (UACC-257) of over 100 µM. For the same compound, the IC50 (PC-3) was over 100 µM, the IC50 (OVCAR-8) was over 100 µM and the IC50 (HCT-8) was over 100 µM. It also gave an IC50 (A704) of over 100 µM, an IC50 (SF-295) of over 100 µM and an IC50 (HL-60) of over 100 µM.
`C=C1C(=O)O[C@@H]2C3=C(C)C(=O)C=C[C@]3(C)CC[C@@H]12` gave an IC50 (PBMC) of 3.23 µM, an IC50 (MDA-MB-435) of 6.74 µM and an IC50 (A549) of 13.4 µM. It also gave an IC50 (UACC-257) of 6.05 µM, an IC50 (PC-3) of 13 µM and an IC50 (OVCAR-8) of 6.94 µM. For the same compound, the IC50 (HCT-8) was 2.92 µM, the IC50 (A704) was 10.1 µM and the IC50 (SF-295) was 2.7 µM. For the same compound, the IC50 (HL-60) was 1.14 µM.
In the case of `C=C1C(=O)O[C@@H]2C3=C(C)C(=O)C[C@H]3[C@](C)(OC(C)=O)CC[C@@H]12`, the IC50 (PBMC) is reported as 13.5 µM, the IC50 (MDA-MB-435) is reported as 8.84 µM and the IC50 (A549) is reported as 10.2 µM. It also gave an IC50 (UACC-257) of 7.76 µM, an IC50 (PC-3) of 14.4 µM and an IC50 (OVCAR-8) of 8.67 µM. It also gave an IC50 (HCT-8) of 0.36 µM, an IC50 (A704) of 9.24 µM and an IC50 (SF-295) of 3.06 µM. The IC50 (HL-60) was 1.6 µM.
`CC1=C2[C@H]3OC(=O)[C@@H](C)[C@@H]3CC[C@@](C)(O)[C@@H]2C[C@@H]1O` showed an IC50 (MDA-MB-435) of over 100 µM, an IC50 (A549) of over 100 µM and an IC50 (UACC-257) of over 100 µM. It also gave an IC50 (PC-3) of over 100 µM, an IC50 (OVCAR-8) of over 100 µM and an IC50 (HCT-8) of over 100 µM. For the same compound, the IC50 (A704) was over 100 µM, the IC50 (SF-295) was over 100 µM and the IC50 (HL-60) was over 100 µM.
`CC(=O)O[C@]1(C)CC[C@H]2[C@H](C)C(=O)O[C@@H]2C2=C(C)[C@@H](O)C[C@H]21` was tested, and the IC50 (MDA-MB-435) was over 100 µM, the IC50 (A549) was over 100 µM and the IC50 (UACC-257) was over 100 µM. The IC50 (PC-3) was over 100 µM, the IC50 (OVCAR-8) was over 100 µM and the IC50 (HCT-8) was over 100 µM. The IC50 (A704) was over 100 µM, the IC50 (SF-295) was over 100 µM and the IC50 (HL-60) was over 100 µM.
For `C=C1C(=O)O[C@H]2[C@H]1CC[C@]1(C)C3(C)C(=O)C=CC231` (some centres not stated), the IC50 (PBMC) was 13.4 µM, the IC50 (MDA-MB-435) was 4.57 µM and the IC50 (A549) was 14.5 µM. It also gave an IC50 (UACC-257) of 4.87 µM, an IC50 (PC-3) of 5.07 µM and an IC50 (OVCAR-8) of 3.88 µM. It also gave an IC50 (HCT-8) of 1.96 µM, an IC50 (A704) of 3.61 µM and an IC50 (SF-295) of 2.15 µM. The IC50 (HL-60) was 2.3 µM.
In the case of `COc1cccc2c1C(=O)c1c(O)c3c(c(O)c1C2=O)C[C@@](O)(C(=O)CO)C[C@@H]3O[C@H]1C[C@H](N)[C@H](O)[C@H](C)O1` [DOXORUBICIN], the IC50 (PBMC) is reported as 1.77 µM, the IC50 (MDA-MB-435) is reported as 0.96 µM and the IC50 (A549) is reported as 0.72 µM. For the same compound, the IC50 (UACC-257) was 0.6 µM, the IC50 (PC-3) was 1.32 µM and the IC50 (OVCAR-8) was 0.51 µM. The IC50 (HCT-8) was 0.02 µM, the IC50 (A704) was 2 µM and the IC50 (SF-295) was 0.48 µM. For the same compound, the IC50 (HL-60) was 0.04 µM.
For `CC(C)=C1CC[C@H]2[C@H](C)C(=O)O[C@@H]2/C1=C\CC(=O)O` [ISOFOTOSANTONIC ACID], the IC50 (MDA-MB-435) was over 100 µM, the IC50 (A549) was over 100 µM and the IC50 (UACC-257) was over 100 µM. The IC50 (PC-3) was over 100 µM, the IC50 (OVCAR-8) was over 100 µM and the IC50 (HCT-8) was over 100 µM. The IC50 (A704) was over 100 µM, the IC50 (SF-295) was over 100 µM and the IC50 (HL-60) was over 100 µM.
With `C[C@@H]1C(=O)O[C@H]2[C@H]1CC[C@]1(C)C3(C)C(=O)C=CC231` (some centres not stated) [LUMISANTONIN] the IC50 (MDA-MB-435) was 91.5 µM, the IC50 (A549) was 69.4 µM and the IC50 (UACC-257) was over 100 µM. It also gave an IC50 (PC-3) of 66.5 µM, an IC50 (OVCAR-8) of 49.8 µM and an IC50 (HCT-8) of 59.2 µM. The IC50 (A704) was 85.4 µM, the IC50 (SF-295) was 68.8 µM and the IC50 (HL-60) was 80.2 µM.
Work on `CC1=C2[C@H]3OC(=O)[C@@H](C)[C@@H]3CC[C@@]2(C)C=CC1=O` [SANTONIN] yielded an IC50 (MDA-MB-435) of over 100 µM, an IC50 (A549) of over 100 µM and an IC50 (UACC-257) of over 100 µM. For the same compound, the IC50 (PC-3) was over 100 µM, the IC50 (OVCAR-8) was over 100 µM and the IC50 (HCT-8) was over 100 µM. It also gave an IC50 (A704) of over 100 µM, an IC50 (SF-295) of over 100 µM and an IC50 (HL-60) of over 100 µM.
